Measured values as given in ChEMBL document CHEMBL3600334, “Neolignans from Aristolochia fordiana Prevent Oxidative Stress-Induced Neuronal Death through Maintaining the Nrf2/HO-1 Pathway in HT22 Cells” (J Nat Prod, 2015).
The source made the active and inactive calls. The rule behind the calls is not given here.

What was measured:
HT-22 [1] = test: Cytotoxicity against mouse HT22 cells assessed as cell viability at 30 uM after 24 hrs by MTT assay; assay type: cell-based; settings: ht-22, 24 h
Method in brief: (§1)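 HT22 mouse hippocampal cells in DMEM/10% FBS, 37 °C, 5% CO2, seeded 10 000 cells/well and grown 24 h. Compounds added from DMSO stock (0.1% DMSO vehicle) for 24 h. MTT (5 mg/mL) 2 h at 37 °C, formazan dissolved in DMSO, OD 570 nm. Expressed as fold of untreated control; n = 6 wells.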

HT-22 [2] = test: Neuroprotective activity in mouse HT22 cells assessed as protection against glutamate-induced cell death at 1 to 30 uM pretreated 30 mins before glutamate challenge measured after 24 hrs by MTT assay; assay type: functional, cell-based
Method in brief: (§2)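 HT22 cells seeded 10 000/well, 24 h. Compounds (0.1% DMSO vehicle) added 30 min before 2 mM glutamate, then 24 h. MTT (5 mg/mL) 2 h at 37 °C, formazan in DMSO, OD 570 nm. Fold of untreated control; mean ± SD, n = 6.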

HT-22 [3] = test: Neuroprotective activity in mouse HT22 cells assessed as protection against glutamate-induced cell death pretreated 30 mins before glutamate challenge measured after 24 hrs by MTT assay; assay type: functional, cell-based; method in brief: as §2
HT-22 [4] = test: Neuroprotective activity in mouse HT22 cells assessed as protection against glutamate-induced change in cell morphology at 1 to 30 uM pretreated 30 mins before glutamate challenge measured after 24 hrs by MTT assay; assay type: functional, cell-based; settings: in the assay text read “by photomicroscopy” for “by MTT assay”
Method in brief: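 HT22 cells given compounds 30 min before 2 mM glutamate for 24 h. Morphology then photographed under a photomicroscope.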

HT-22 [5] = test: Cytotoxicity against mouse HT22 cells assessed as […] at 30 uM after 24 hrs by MTT assay; assay type: cell-based; settings: ht-22, 24 h; method in brief: as §1
HT-22 [6] = test: Neuroprotective activity in mouse HT22 cells assessed as decrease of glutamate-induced ROS production at 30 uM pretreated 30 mins before glutamate challenge measured after 12 hrs using H2DCF-DA staining by fluorescence assay; assay type: functional, cell-based
Method in brief: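 HT22 cells given 30 μM compound 30 min before 2 mM glutamate for 12 h. After a PBS wash, stained with 10 μM H2-DCF-DA in serum-free medium, 25 min, 37 °C, dark. Cells photographed, then lysed in 1% Triton X-100/PBS 10 min at 37 °C. Fluorescence read at ex 490/em 525 nm, as percent of untreated control.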

HT-22 [7] = test: Neuroprotective activity in mouse HT22 cells assessed as decrease of glutamate-induced decrease in Nrf2/HO-1 protein expression at 30 uM pretreated 30 mins before glutamate challenge measured after 12 hrs by Western blotting assay; assay type: functional, cell-based
HT-22 [8] = test: Effect on Nrf2/HO-1 protein expression in mouse HT22 cells at 30 uM after 12 hrs by Western blotting assay
HT-22 [9] = test: Neuroprotective activity in mouse HT22 cells assessed as decrease of glutamate-induced increase in LDH level at 30 uM pretreated 30 mins before glutamate challenge measured after 24 hrs
HT-22 [10] = test: Neuroprotective activity in mouse HT22 cells assessed as decrease of glutamate-induced decrease in Bcl-2 protein expression at 30 uM pretreated […] by Western blotting assay

Row | Structure (SMILES) | Activity (HT-22 [1]) | Activity (HT-22 [2]) | Activity (HT-22 [3]) | Activity (HT-22 [4]) | Activity (HT-22 [5]) | Activity (HT-22 [6]) | Activity (HT-22 [7]) | Activity (HT-22 [8]) | Activity (HT-22 [9]) | Activity (HT-22 [10])
1 | C/C=C/c1cc(OC)c2oc(-c3ccc(O)c(OC)c3)c(C)c2c1 | Non-toxic | Active | Dose-dependent effect | Active | Toxic | Active | Active | inactive | Active | Active
2 | C/C=C/c1cc(OC)c2oc(-c3ccc(O)cc3)c(C)c2c1 | Non-toxic | Active | Dose-dependent effect | Active | – | Active | Active | inactive | Active | Active
3 | COc1cc([C@H]2O[C@@H](c3ccc(O)c(OC)c3)[C@@H](C)[C@@H]2C)ccc1O | Non-toxic | Active | Dose-dependent effect | Active | – | Active | Active | inactive | Active | Active
4 | C/C=C/c1cc(OC)c2c(c1)[C@@H](C)[C@H](c1ccc(O)c(OC)c1)O2 [LICARINE A] | Non-toxic | Active | Dose-dependent effect | Active | – | Active | Active | inactive | Active | Active
5 | COc1cc([C@H]2O[C@@H](c3ccc(O)c(OC)c3)[C@H](C)[C@@H]2C)ccc1O [NECTANDRIN B] | Non-toxic | Active | Dose-dependent effect | Active | – | Active | Active | inactive | Active | Active
6 | C/C=C/c1ccc2oc(-c3ccc(O)cc3)c(C)c2c1 [RATANIAPHENOL II] | Non-toxic | Active | Dose-dependent effect | Active | Toxic | Active | Active | inactive | Active | Active
